Data published in ChEMBL document CHEMBL3272221, “Phosphorus-nitrogen compounds. 21. Murine oncolytic and antifertility effect of adamantylaziridine compounds” (J Med Chem, 1978).
Activity calls are given as the source filed them. The rule behind the calls is not given here.

Assays:
[1] = Octanol-water partition coefficient, log P of the compound; type: physicochemical
How it was run: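 Shake-flask partitioning: 0.5 g solute in 50.0 mL each of 1-octanol and water, shaken 18 h at 24 °C. Layers were separated, filtered and evaporated (octanol removed as its water azeotrope), dried at 70 °C and weighed. Concentrations were determined gravimetrically.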

[2] = test system: Mus musculus; test: Antifertility activity in male Swiss albino mouse assessed as nonpregnant female mouse at 10 mg/kg, ip qd administered for 5 days followed by mating measured after 2 weeks; type: functional, organism-based; parameters: dose 10 mg/kg
How it was run: (§1)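 Male Swiss albino mice, 4–6 per group, dosed ip or orally by gavage for five consecutive days (10, 15, 22.5 or 33.8 mg/kg), then serially mated with females over successive mating periods against control groups. Read-outs were nonpregnant/total females and viable/total conceptus per period. Student's t test versus control (p < 0.05) was used only for groups with at least two pregnant females.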

[3] = test system: Mus musculus; test: Antifertility activity in male Swiss albino mouse assessed as nonpregnant female mouse at 33.8 mg/kg, ip qd administered for 5 days followed by mating measured after 4 weeks; type: functional, organism-based; parameters: dose 33.8 mg/kg; how it was run: as §1
[4] = test system: Mus musculus; test: Antifertility activity in male Swiss albino mouse assessed as viable conceptus at 22.5 mg/kg, ip qd administered for 5 days followed by mating measured after 3 weeks; type: functional, organism-based; parameters: dose 22.5 mg/kg; how it was run: as §1
[5] = test system: Mus musculus; test: Antifertility activity in male Swiss albino mouse assessed as nonpregnant female mouse at 15 mg/kg, po qd administered for 5 days followed by mating measured after 1 week; type: functional, organism-based; parameters: dose 15 mg/kg; how it was run: as §1
[6] = test system: Mus musculus; test: Antifertility activity in male Swiss albino mouse assessed as viable conceptus at 10 mg/kg, ip administered for 5 days followed by mating measured after 5 weeks; type: functional, organism-based; parameters: dose 10 mg/kg; how it was run: as §1
[7] = test system: Mus musculus; test: Antifertility activity in male Swiss albino mouse assessed as nonpregnant female mouse at 10 mg/kg, ip qd administered for 5 days followed by mating measured after 4 weeks; type: functional, organism-based; parameters: dose 10 mg/kg; how it was run: as §1
[8] = test system: Mus musculus; test: Antifertility activity in male Swiss albino mouse assessed as nonpregnant female mouse at 22.5 mg/kg, ip qd administered for 5 days followed by mating measured after 1 week; type: functional, organism-based; parameters: dose 22.5 mg/kg; how it was run: as §1
[9] = test system: Mus musculus; test: Antifertility activity in male Swiss albino mouse assessed as nonpregnant female mouse at 33.8 mg/kg, ip qd administered for 5 days followed by mating measured after 1 week; type: functional, organism-based; parameters: dose 33.8 mg/kg; how it was run: as §1
[10] = test system: Mus musculus; test: Antifertility activity in male Swiss albino mouse assessed as nonpregnant female mouse at 10 mg/kg, […] administered for 5 days followed by mating measured after 1 week; type: functional, organism-based; parameters: dose 10 mg/kg; how it was run: as §1
[11] = test system: Mus musculus; test: Antifertility activity in male Swiss albino mouse assessed as nonpregnant female mouse at 33.8 mg/kg, po qd administered for 5 days followed by mating measured after 1 week; type: functional, organism-based; parameters: dose 33.8 mg/kg; how it was run: as §1
[12] = test system: Mus musculus; test: Antifertility activity in male Swiss albino mouse assessed as viable conceptus at 15 mg/kg, ip administered for 5 days followed by mating measured after 5 weeks; type: functional, organism-based; parameters: dose 15 mg/kg; how it was run: as §1
[13] = test system: Mus musculus; test: Antifertility activity in male Swiss albino mouse assessed as nonpregnant female mouse at 22.5 mg/kg, ip qd administered for 5 days followed by mating measured after 5 weeks; type: functional, organism-based; parameters: dose 22.5 mg/kg; how it was run: as §1
[14] = test system: Mus musculus; test: Antifertility activity in male Swiss albino mouse assessed as nonpregnant female mouse at 22.5 mg/kg, po qd administered for 5 days followed by mating measured after 3 weeks; type: functional, organism-based; parameters: dose 22.5 mg/kg; how it was run: as §1
[15] = test system: Mus musculus; test: Antifertility activity in male Swiss albino mouse assessed as viable conceptus at 10 mg/kg, ip qd administered for 5 days followed by mating measured after 3 weeks; type: functional, organism-based; parameters: dose 10 mg/kg; how it was run: as §1
[16] = test system: Mus musculus; test: Antifertility activity in male Swiss albino mouse assessed as viable conceptus at 33.8 mg/kg, po qd administered for 5 days followed by mating measured after 3 weeks; type: functional, organism-based; parameters: dose 33.8 mg/kg; how it was run: as §1
[17] = test system: Mus musculus; test: Antifertility activity in male Swiss albino mouse assessed as viable conceptus at 10 mg/kg, ip qd administered for 5 days followed by mating measured after 1 week; type: functional, organism-based; parameters: dose 10 mg/kg; how it was run: as §1
[18] = test system: Mus musculus; test: Antifertility activity in male Swiss albino mouse assessed as viable conceptus at 10 mg/kg, ip qd administered for 5 days followed by mating measured after 4 weeks; type: functional, organism-based; parameters: dose 10 mg/kg; how it was run: as §1
[19] = test system: Mus musculus; test: Antifertility activity in male Swiss albino mouse assessed as nonpregnant female mouse at 33.8 mg/kg, po qd administered for 5 days followed by mating measured after 5 weeks; type: functional, organism-based; parameters: dose 33.8 mg/kg; how it was run: as §1
[20] = test system: Mus musculus; test: Antifertility activity in male Swiss albino mouse assessed as viable conceptus at 22.5 mg/kg, ip qd administered for 5 days followed by mating measured after 2 weeks; type: functional, organism-based; parameters: dose 22.5 mg/kg; how it was run: as §1
[21] = test system: L1210; test: Antitumor activity against mouse L1210 cells allografted in mouse assessed as mean survival time at 50 mg/kg, ip after 9 days; type: functional; details: route intraperitoneal
How it was run: (§2)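 Mice bearing ip-implanted L1210 ascites cells dosed ip daily for 9 days, run by NCI contractors. Activity was expressed as % T/C, the mean survival time of treated over control animals as a percent, with >125% taken as active. Deaths at a given dose were recorded as toxicity.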

[22] = test system: Mus musculus; test: Toxicity in mouse allografted with mouse L1210 cells assessed as death at 200 mg/kg, ip; type: organism-based; parameters: dose 200 mg/kg, route intraperitoneal; details: in vivo; how it was run: as §2
[23] = test system: Mus musculus; test: Antifertility activity in male Swiss albino mouse assessed as nonpregnant female mouse at 15 mg/kg, ip qd administered for 5 days followed by mating measured after 1 week; type: functional, organism-based; parameters: dose 15 mg/kg; how it was run: as §1
[24] = Solubility of the compound in water; type: physicochemical; details: buffer
How it was run: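 Saturated aqueous solutions were shaken 23 h at 24 °C. The dissolved amount was determined gravimetrically after evaporation and drying at 70 °C.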

[25] = test system: Mus musculus; test: Antifertility activity in male Swiss albino mouse assessed as nonpregnant female mouse at 33.8 mg/kg, ip qd administered for 5 days followed by mating measured after 2 weeks; type: functional, organism-based; parameters: dose 33.8 mg/kg; how it was run: as §1
[26] = test system: Mus musculus; test: Antifertility activity in male Swiss albino mouse assessed as nonpregnant female mouse at 22.5 mg/kg, po qd administered for 5 days followed by mating measured after 5 weeks; type: functional, organism-based; parameters: dose 22.5 mg/kg; how it was run: as §1
[27] = test system: Mus musculus; test: Antifertility activity in male Swiss albino mouse assessed as nonpregnant female mouse at 33.8 mg/kg, ip qd administered for 5 days followed by mating measured after 5 weeks; type: functional, organism-based; parameters: dose 33.8 mg/kg; how it was run: as §1
[28] = test system: Mus musculus; test: Antifertility activity in male Swiss albino mouse assessed as nonpregnant female mouse at 33.8 mg/kg, ip qd administered for 5 days followed by mating measured after 3 weeks; type: functional, organism-based; parameters: dose 33.8 mg/kg; how it was run: as §1
[29] = test system: Mus musculus; test: Antifertility activity in male Swiss albino mouse assessed as nonpregnant female mouse at 15 mg/kg, po qd administered for 5 days followed by mating measured after 5 weeks; type: functional, organism-based; parameters: dose 15 mg/kg; how it was run: as §1
[30] = test system: Mus musculus; test: Toxicity in mouse allografted with mouse L1210 cells assessed as death at 20 mg/kg, ip; type: organism-based; parameters: dose 20 mg/kg, route intraperitoneal; details: in vivo; how it was run: as §2
[31] = test system: Mus musculus; test: Antifertility activity in male Swiss albino mouse assessed as viable conceptus at 10 mg/kg, po qd administered for 5 days followed by mating measured after 4 weeks; type: functional, organism-based; parameters: dose 10 mg/kg; how it was run: as §1
[32] = test system: L1210; test: Antitumor activity against mouse L1210 cells allografted in mouse assessed as mean survival time at 10 mg/kg, ip after 9 days; type: functional; details: route intraperitoneal; how it was run: as §2
[33] = test system: Mus musculus; test: Antifertility activity in male Swiss albino mouse assessed as reduction of litter size at 10 mg/kg, po administered for 5 days followed by mating measured for 2 weeks; type: functional, organism-based; parameters: dose 10 mg/kg; how it was run: as §1
[34] = test system: Mus musculus; test: Antifertility activity in male Swiss albino mouse assessed as nonpregnant female mouse at 10 mg/kg, ip qd administered for 5 days followed by mating measured after 3 weeks; type: functional, organism-based; parameters: dose 10 mg/kg; how it was run: as §1

With O=P(N1CC1)(N1CC1)C12CC3CC(CC(C3)C1)C2 the logP [1] was 0.88, the Activity [2] was “inactive” and the Activity [3] was “Active”. The Activity [4] was “Active”, the Activity [5] was “inactive” and the Activity [6] was “inactive”. For the same compound, the Activity [7] was “inactive”, the Activity [8] was “Active” and the Activity [9] was “Active”. The Activity [10] was “inactive”, the Activity [11] was “inactive” and the Activity [12] was “inactive”. For the same compound, the Activity [13] was “inactive”, the Activity [14] was “inactive” and the Activity [15] was “inactive”. The Activity [16] was “inactive”, the Activity [17] was “Active” and the Activity [18] was “inactive”. The Activity [19] was “inactive”, the Activity [20] was “inactive” and the T/C [21] was 243%. The Activity [22] was “Toxic”, the Activity [23] was “Active” and the solubility [24] was 0.94%. For the same compound, the Activity [25] was “Active”, the Activity [26] was “inactive” and the Activity [27] was “Active”. The Activity [28] was “Active” and the Activity [29] was “inactive”.

In the case of O=P(NC12CC3CC(CC(C3)C1)C2)(N1CC1)N1CC1, the logP [1] is reported as 1.45, the Activity [30] is reported as “Toxic” and the Activity [17] is reported as “Active”. The Activity [31] was “inactive”, the T/C [32] was 244% and the Activity [33] was “Active”. The solubility [24] was 0.13% and the Activity [34] was “Active”.
